Paper PMC3820002 (Neuropharmacology, 2010)
pKi: −log10 of the molar value. Several values for one entry are separate records, joined by “and”; a condition that tells them apart may be missing. Identical values can stand only once. Blank lines part the entries; values can stand above or below the compound they belong to.

Assays:
[1] = tested on: rat; conditions: ref ScienceLab.com; cited from earlier work
[2] = target: D3 dopamine receptors (Homo sapiens, UniProt P35462); format: cell-based; conditions: transfected HEK cells; test ligand 10 nM; relative to quinpirole
D3 dopamine receptors, sequence (P35462 whole entry): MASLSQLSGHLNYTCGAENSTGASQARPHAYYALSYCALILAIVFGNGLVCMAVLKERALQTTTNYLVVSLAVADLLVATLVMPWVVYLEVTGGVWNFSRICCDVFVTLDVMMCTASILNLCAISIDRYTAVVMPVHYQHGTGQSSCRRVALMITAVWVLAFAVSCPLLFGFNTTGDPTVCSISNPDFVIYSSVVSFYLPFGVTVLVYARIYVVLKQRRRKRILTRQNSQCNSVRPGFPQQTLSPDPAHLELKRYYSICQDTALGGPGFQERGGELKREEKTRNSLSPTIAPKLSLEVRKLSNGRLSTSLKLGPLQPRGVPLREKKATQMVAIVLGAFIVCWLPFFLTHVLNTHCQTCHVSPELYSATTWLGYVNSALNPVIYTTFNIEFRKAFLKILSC

[3] = tested on: D3 dopamine receptor; conditions: transfected CHO cells; maximum 10^-5 M; ref Grundt et al., 2005; cited from earlier work
[4] = tested on: unilaterally lesioned rats; assay: L-dopa dependent abnormal involuntary movements; format: in vivo, rat; conditions: for Normalized total AIMs score, percent relative to vehicle control: 10 mg/kg
[5] = tested on: unilaterally lesioned rats; assay: Apomorphine-dependent AIMs in unilaterally lesioned rats; format: in vivo, rat
Summary of the method: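 Unilaterally lesioned rats received the test compound (10 mg/kg i.p.) or vehicle, immediately followed by apomorphine 0.05 mg/kg s.c. Total AIMs scores were summed over time and expressed as percent of vehicle control, as mean ± S.E.M., n = 12. Periods analysed: 0–60, 0–40 and 50–60 min.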

[6] = tested on: unilaterally lesioned rats; assay: Rotarod test of motor performance and coordination; format: in vivo, rat; conditions: 10 mg/kg i.p.; 30 and 60 minutes post drug administration; p ≥ 0.10
[7] = tested on: unilaterally lesioned rats; assay: Cylinder test of forelimb usage; format: in vivo, rat; conditions: PG01042 10 mg/kg with L-dopa/benserazide 8 mg/kg each
Summary of the method: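 Unilaterally lesioned rats received saline, L-dopa plus benserazide (8 mg/kg each), or these with the test compound (10 mg/kg). In the cylinder, an observer scored which forelimb first touched the Plexiglas wall (left, right or both) during rearing. The right forelimb was contralateral to the lesion. Scoring began 12 min (5 min) and 20 min (until >13 touches/rat) post injection. Read-out was percent usage, n = 7.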

[8] = target: human D2 dopamine receptor; conditions: read-out: Ki at dopamine D2 receptors; ref Grundt et al., 2005; cited from earlier work
[9] = tested on: human D3 dopamine receptor; conditions: binding; ref Grundt et al., 2005; cited from earlier work
[10] = tested on: D2 dopamine receptor; conditions: transfected CHO cells; maximum 10^-5 M; ref Grundt et al., 2005; cited from earlier work
[11] = 10 mg/kg i.p., 0 min pretreatment, L-dopa/benserazide 8 mg/kg each, n = 12

SMILES: C[S+](C)[O-] [DMSO, dimethylsulfoxide]
- Oral acute LD50 [1]: 14500 mg/kg

- Intrinsic activity at D3 receptors, adenylyl cyclase inhibition [2]: antagonist
SMILES: O=C(NC/C=C/CN1CCN(c2cccc(Cl)c2Cl)CC1)c1ccc(-c2ccccn2)cc1 [PG01037, (E)-N-(4-(4-(2,3-dichlorophenyl)piperazin-1-yl)but-2-enyl)-4-(pyridin-2-yl)benzamide]
- Intrinsic activity at D3 receptors, mitogenic assay [3]: antagonist

- Intrinsic activity at D3 receptors, adenylyl cyclase inhibition [2]: agonist
- Precipitation of AIMs by test drug alone ([4]; 10 mg/kg i.p., during the 60 min pretreatment period before L-dopa): did not precipitate any AIMs
SMILES: O=C(NCCCCN1CCN(c2cccc(Cl)c2Cl)CC1)c1ccc(-c2cccnc2)cc1 [PG01042, N-(4-(4-(2,3-dichlorophenyl)piperazin-1-yl)butyl)-4-(pyridin-3-yl)benzamide]
- Mean reduction in the total AIMs score ([4]; 1 mg/kg i.p., 0 min pretreatment, L-dopa/benserazide 8 mg/kg each, n = 12): 8.4 ± 7.3%
- Mean reduction in the total AIMs score ([4]; 3 mg/kg i.p., 0 min pretreatment, L-dopa/benserazide 8 mg/kg each, n = 12, dose response experiment): 25.2 ± 4.4%
- Percent reduction of axial twisting AIM score [4, 11]: 78.5 ± 4.6%
- Percent reduction of forelimb movement AIM score [4, 11]: 56% and 56.0 ± 3.1%
- Percent reduction of locomotion AIM score [4, 11]: 80.4 ± 9.5%
- Percent reduction of orolingual AIM score [4, 11]: 76.5 ± 10.8%
- Normalized total AIMs score, percent relative to vehicle control ([4]; 0 minutes pretreatment before L-dopa/benserazide 8 mg/kg): 29.4 ± 6.1%
- Normalized total AIMs score, percent relative to vehicle control ([4]; 60 minutes pretreatment before L-dopa/benserazide 8 mg/kg): 68.0 ± 8.6%
- Effect on total AIM scores versus vehicle control ([4]; PG01042 3 mg/kg simultaneously with L-dopa 8 mg/kg i.p., F(1,22) = 14.4, n = 12): significantly attenuate
- IC50 for attenuation of total AIMs score, linear regression analysis ([4]; i.p., 0 min pretreatment, doses 0 to 10 mg/kg, L-dopa/benserazide 8 mg/kg each): 6.6 mg/kg
- IC50 for attenuation of total AIMs score, one site fit ([4]; i.p., 0 min pretreatment, curve constrained to 0 and 100%, r^2 = 0.98): 5.6 mg/kg
- Percent reduction in the total AIMs score, apomorphine-dependent ([5]; 10 mg/kg i.p. simultaneously with apomorphine 0.05 mg/kg s.c., 0 to 60 minutes, n = 12): 14.5 ± 3.0%
- Percent attenuation of the AIMs minus locomotor scores, apomorphine-dependent ([5]; PG01042 simultaneously with apomorphine 0.05 mg/kg s.c., whole time period): approximately 15%
- Latency to fall on rotarod versus vehicle control [6]: no statistical significant difference
- Use of right (compromised) forelimb ([7]; 12 minutes post injection, n = 7): 70.1 ± 2.3%
- Use of right paw ([7]; 20 minutes post injection): 85.0 ± 4.6%
- pKi [8]: 7.74
- D3 selectivity compared to the D2 dopamine receptor subtype [9]: 39 fold and > 39 fold
- Intrinsic activity at D2 receptors, mitogenic assay [10]: partial agonist
- Intrinsic activity at D3 receptors, mitogenic assay [3]: partial agonist

SMILES: COc1ccccc1N1CCN(CCN(C(=O)C2CCCCC2)c2ccccn2)CC1 [WAY 100635, reference compound]
- Reduction in the attenuation of total AIMs score by PG01037 ([4]; WAY 100635 1 mg/kg 10 min before PG01037 3 mg/kg, L-dopa 8 mg/kg i.p.): no reduction

SMILES: Cl.O=C1CC2(CCCC2)CC(=O)N1CCCCN1CCN(c2ncccn2)CC1 [buspirone, N-[4-[4-(2-pyrimidinyl)-1-piperazinyl]butyl]-8-azaspiro[4.5]decane-7,9-dione hydrochloride, reference compound]
- %Reduction of total AIMs values ([4]; buspirone 1 mg/kg i.p. with L-dopa 8 mg/kg and benserazide 8 mg/kg, n = 12): 34.8 ± 6.2%
- Effect on total AIM scores versus vehicle control ([4]; buspirone 4 mg/kg 30 minutes prior to L-dopa 8 mg/kg i.p., p < 0.001, n = 10): significant reduction
